Experimental data reported in ChEMBL document CHEMBL2417419, “Synthesis and quantitative structure-activity relationship of imidazotetrazine prodrugs with activity independent of O6-methylguanine-DNA-methyltransferase, DNA mismatch repair, and p53” (J Med Chem, 2013).
The source made the active and inactive calls. No cut-off for these calls is given here.

Test system: A2780
Assay: Ratio of IC50 for human A2780 cells to IC50 for human A2780 cells in presence of MGMT inactivator PaTrin2
Assay type: functional
Details: not given

Row | SMILES | Ratio IC50
1 | NC(=O)c1ncn2c(=O)n(CCN(CCn3nnc4c(C(N)=O)ncn4c3=O)c3ccccc3)nnc12 | 0.5
2 | Cc1ccc(N(CCn2nnc3c(C(N)=O)ncn3c2=O)CCn2nnc3c(C(N)=O)ncn3c2=O)cc1 | 0.5
3 | Cn1nnc2c(C(N)=O)ncn2c1=O [TEMOZOLOMIDE] | >30
4 | CN(CCn1nnc2c(C(N)=O)ncn2c1=O)c1ccc([N+](=O)[O-])cc1 | 1.1
5 | CN(CCn1nnc2c(C(N)=O)ncn2c1=O)c1ccc(F)cc1 | 1.1
6 | CN(CCn1nnc2c(C(N)=O)ncn2c1=O)c1ccc(Cl)cc1 | 1.1
7 | NC(=O)c1ncn2c(=O)n(CCNc3ccc(Cl)cc3)nnc12 | 1.1
8 | COc1ccc(N(CCn2nnc3c(C(N)=O)ncn3c2=O)CCn2nnc3c(C(N)=O)ncn3c2=O)c([N+](=O)[O-])c1 | 0.5

Test system: A2058
Assay: Chemosensitization of human A2058 cells after 5 days by MTT assay
Assay type: functional, cell-based
Details: A2058, 120 h, in the assay text read “Cyquant assay” for “MTT assay”

Row | SMILES | IC50 [µM]
9 | Cn1nnc2c(C(N)=O)ncn2c1=O [TEMOZOLOMIDE] | 35.5
10 | NC(=O)c1ncn2c(=O)n(CCNc3ccc(Cl)cc3)nnc12 | > 100

Test system: not listed separately
Assay: Half life of the compound at pH 7.4
Assay type: physicochemical
Details: not given

Row | half-life [h] | SMILES
11 | 1.24 | Cn1nnc2c(C(N)=O)ncn2c1=O [TEMOZOLOMIDE]

Test system: not listed separately
Assay: (§1) Chemosensitization of MMR-deficient human A2780/CP70 cells after 5 days by MTT assay
Assay type: functional, cell-based
Details: A2780/CP70, 120 h

Row | SMILES | IC50 [µM]
12 | Cn1nnc2c(C(N)=O)ncn2c1=O [TEMOZOLOMIDE] | > 250

Test system: A2780/CP70
Assay: as §1
Assay type: functional, cell-based
Details: not given

Row | SMILES | Activity
13 | NC(=O)c1ncn2c(=O)n(CCN(CCn3nnc4c(C(N)=O)ncn4c3=O)c3ccccc3)nnc12 | Active
14 | Cc1ccc(N(CCn2nnc3c(C(N)=O)ncn3c2=O)CCn2nnc3c(C(N)=O)ncn3c2=O)cc1 | Active
15 | CN(CCn1nnc2c(C(N)=O)ncn2c1=O)c1ccc([N+](=O)[O-])cc1 | Active
16 | CN(CCn1nnc2c(C(N)=O)ncn2c1=O)c1ccc(F)cc1 | Active
17 | CN(CCn1nnc2c(C(N)=O)ncn2c1=O)c1ccc(Cl)cc1 | Active
18 | NC(=O)c1ncn2c(=O)n(CCNc3ccc(Cl)cc3)nnc12 | Active
19 | COc1ccc(N(CCn2nnc3c(C(N)=O)ncn3c2=O)CCn2nnc3c(C(N)=O)ncn3c2=O)c([N+](=O)[O-])c1 | Active

Test system: SNB-19
Assay: Chemosensitization of human SNB19 cells expressing MGMT after 5 days by MTT assay
Assay type: functional, cell-based
Details: SNB-19, 120 h, in the assay text read “Cyquant assay” for “MTT assay”

Row | SMILES | IC50 [µM]
20 | Cn1nnc2c(C(N)=O)ncn2c1=O [TEMOZOLOMIDE] | > 250
21 | NC(=O)c1ncn2c(=O)n(CCNc3ccc(Cl)cc3)nnc12 | > 100

Test system: A2780
Assay: Chemosensitization of human A2780 cells after 5 days by MTT assay in presence of MGMT inactivator PaTrin2
Assay type: functional, cell-based
Details: A2780, 120 h
How it was run: (§2)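 Cells plated at 1×10^3 per well and left overnight at 37 °C in 5% CO2 to adhere. Medium was then replaced with fresh medium holding compound (0 controls to 250 µM; DMSO stock, final DMSO <0.1% v/v) plus 10 µM PaTrin2 to inactivate MGMT. Survival was read by MTT after 5 days at 37 °C.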

Row | SMILES | IC50 [µM]
22 | Cn1nnc2c(C(N)=O)ncn2c1=O [TEMOZOLOMIDE] | 8.5

Test system: HCT-116
Assay: Chemosensitization of human HCT116 cells expressing p53 after 5 days by MTT assay
Assay type: functional, cell-based
Details: HCT-116, 120 h
How it was run: (§3)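 Cells were seeded at 1×10^3 per well and incubated overnight (37 °C, 5% CO2) to attach, then given fresh medium with compound at 0 (control) to 250 µM. Compounds were dissolved in DMSO, final DMSO <0.1% v/v, with no PaTrin2. MTT survival was measured after 5 days at 37 °C. Isogenic HCT116 p53+/+ and p53−/− pair used.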

Row | SMILES | IC50 [µM]
23 | NC(=O)c1ncn2c(=O)n(CCN(CCn3nnc4c(C(N)=O)ncn4c3=O)c3ccccc3)nnc12 | 5.5
24 | Cc1ccc(N(CCn2nnc3c(C(N)=O)ncn3c2=O)CCn2nnc3c(C(N)=O)ncn3c2=O)cc1 | 6.2
25 | CN(CCn1nnc2c(C(N)=O)ncn2c1=O)c1ccc(Cl)cc1 | 55
26 | NC(=O)c1ncn2c(=O)n(CCNc3ccc(Cl)cc3)nnc12 | 13.2
27 | NC(=O)c1ncn2c(=O)n(CCCl)nnc12 [MITOZOLOMIDE] | 60

Test system: A2780
Assay: Chemosensitization of human A2780 cells after 5 days by MTT assay
Assay type: functional, cell-based
Details: A2780, 120 h

Row | SMILES | IC50 [µM]
28 | NC(=O)c1ncn2c(=O)n(CCN(CCn3nnc4c(C(N)=O)ncn4c3=O)c3ccccc3)nnc12 | 1
29 | Cc1ccc(N(CCn2nnc3c(C(N)=O)ncn3c2=O)CCn2nnc3c(C(N)=O)ncn3c2=O)cc1 | 1
30 | Cn1nnc2c(C(N)=O)ncn2c1=O [TEMOZOLOMIDE] | > 250
31 | CN(CCn1nnc2c(C(N)=O)ncn2c1=O)c1ccc([N+](=O)[O-])cc1 | 22
32 | CN(CCn1nnc2c(C(N)=O)ncn2c1=O)c1ccc(F)cc1 | 22
33 | CN(CCn1nnc2c(C(N)=O)ncn2c1=O)c1ccc(Cl)cc1 | 22
34 | NC(=O)c1ncn2c(=O)n(CCNc3ccc(Cl)cc3)nnc12 | 22
35 | COc1ccc(N(CCn2nnc3c(C(N)=O)ncn3c2=O)CCn2nnc3c(C(N)=O)ncn3c2=O)c([N+](=O)[O-])c1 | 1

Test system: HCT-116
Assay: Chemosensitization of p53-deficient human HCT116 cells after 5 days by MTT assay
Assay type: functional, cell-based
Details: HCT-116, 120 h
How it was run: as §3

Row | SMILES | IC50 [µM]
36 | NC(=O)c1ncn2c(=O)n(CCN(CCn3nnc4c(C(N)=O)ncn4c3=O)c3ccccc3)nnc12 | 4.8
37 | Cc1ccc(N(CCn2nnc3c(C(N)=O)ncn3c2=O)CCn2nnc3c(C(N)=O)ncn3c2=O)cc1 | 4.4
38 | CN(CCn1nnc2c(C(N)=O)ncn2c1=O)c1ccc(Cl)cc1 | 35.8
39 | NC(=O)c1ncn2c(=O)n(CCNc3ccc(Cl)cc3)nnc12 | 9.5
40 | NC(=O)c1ncn2c(=O)n(CCCl)nnc12 [MITOZOLOMIDE] | 17.9

Test system: A2780
Assay: Ratio of IC50 for MMR-deficient human A2780/CP70 cells to IC50 for human A2780 cells in presence of MGMT inactivator PaTrin2
Assay type: functional
Details: not given

Row | SMILES | Ratio IC50
41 | NC(=O)c1ncn2c(=O)n(CCN(CCn3nnc4c(C(N)=O)ncn4c3=O)c3ccccc3)nnc12 | 5
42 | Cc1ccc(N(CCn2nnc3c(C(N)=O)ncn3c2=O)CCn2nnc3c(C(N)=O)ncn3c2=O)cc1 | 5
43 | Cn1nnc2c(C(N)=O)ncn2c1=O [TEMOZOLOMIDE] | >27
44 | CN(CCn1nnc2c(C(N)=O)ncn2c1=O)c1ccc([N+](=O)[O-])cc1 | 2.8
45 | CN(CCn1nnc2c(C(N)=O)ncn2c1=O)c1ccc(F)cc1 | 2.8
46 | CN(CCn1nnc2c(C(N)=O)ncn2c1=O)c1ccc(Cl)cc1 | 2.8
47 | NC(=O)c1ncn2c(=O)n(CCNc3ccc(Cl)cc3)nnc12 | 2.8
48 | COc1ccc(N(CCn2nnc3c(C(N)=O)ncn3c2=O)CCn2nnc3c(C(N)=O)ncn3c2=O)c([N+](=O)[O-])c1 | 5

Test system: SNB-19
Assay: Chemosensitization of MGMT-deficient human SNB19 cells after 5 days by MTT assay
Assay type: functional, cell-based
Details: SNB-19, 120 h, in the assay text read “Cyquant assay” for “MTT assay”

Row | SMILES | IC50 [µM]
49 | Cn1nnc2c(C(N)=O)ncn2c1=O [TEMOZOLOMIDE] | 37
50 | NC(=O)c1ncn2c(=O)n(CCNc3ccc(Cl)cc3)nnc12 | 77

Test system: HCT-116
Assay: Ratio of IC50 for human HCT116 cells expressing p53 to IC50 for p53-deficient human HCT116 cells
Assay type: functional
Details: not given

Row | SMILES | Ratio IC50
51 | NC(=O)c1ncn2c(=O)n(CCN(CCn3nnc4c(C(N)=O)ncn4c3=O)c3ccccc3)nnc12 | 1.1
52 | Cc1ccc(N(CCn2nnc3c(C(N)=O)ncn3c2=O)CCn2nnc3c(C(N)=O)ncn3c2=O)cc1 | 1.4
53 | CN(CCn1nnc2c(C(N)=O)ncn2c1=O)c1ccc(Cl)cc1 | 1.5
54 | NC(=O)c1ncn2c(=O)n(CCNc3ccc(Cl)cc3)nnc12 | 1.4
55 | NC(=O)c1ncn2c(=O)n(CCCl)nnc12 [MITOZOLOMIDE] | 3.4

Test system: not listed separately
Assay: (§4) Chemoseinsitizatioin of MMR-deficieint humain A2780/CP70 cells after 5 days by MTT assay in preseince of MGMT iinactivator PaTriin2
Assay type: functional, cell-based
Details: Homo sapiens, A2780/CP70, 120 h
How it was run: as §2

Row | SMILES | IC50 [µM]
56 | Cn1nnc2c(C(N)=O)ncn2c1=O [TEMOZOLOMIDE] | 231

Test system: A2780/CP70
Assay: as §4
Assay type: functional, cell-based
Details: Homo sapiens
How it was run: as §2

Row | SMILES | Activity
57 | NC(=O)c1ncn2c(=O)n(CCN(CCn3nnc4c(C(N)=O)ncn4c3=O)c3ccccc3)nnc12 | Active
58 | Cc1ccc(N(CCn2nnc3c(C(N)=O)ncn3c2=O)CCn2nnc3c(C(N)=O)ncn3c2=O)cc1 | Active
59 | CN(CCn1nnc2c(C(N)=O)ncn2c1=O)c1ccc([N+](=O)[O-])cc1 | Active
60 | CN(CCn1nnc2c(C(N)=O)ncn2c1=O)c1ccc(F)cc1 | Active
61 | CN(CCn1nnc2c(C(N)=O)ncn2c1=O)c1ccc(Cl)cc1 | Active
62 | NC(=O)c1ncn2c(=O)n(CCNc3ccc(Cl)cc3)nnc12 | Active
63 | COc1ccc(N(CCn2nnc3c(C(N)=O)ncn3c2=O)CCn2nnc3c(C(N)=O)ncn3c2=O)c([N+](=O)[O-])c1 | Active
